Test results taken from ChEMBL document CHEMBL4699441, “Identification and Preclinical Evaluation of the Bicyclic Pyrimidine γ-Secretase Modulator BMS-932481” (ACS Med Chem Lett, 2019).
In brackets after ≈: the same amount, converted by molar mass. Activity calls are given as the source filed them. No cut-off for these calls is given here.

What was measured:
[1] = AUC (0 to 24 hrs) in Harlan Sprague-Dawley rat incubated for 24 hrs by LC-MS/MS analysis; type: ADME; design: time 24 hrs; settings: in vivo
[2] = biological target: T1, Solute carrier organic anion transporter family member 1B1 (Homo sapiens, UniProt Q9Y6L6); experiment: Inhibition of OATP1B1 (unknown origin); type: ADME
T1 sequence (Q9Y6L6 whole entry): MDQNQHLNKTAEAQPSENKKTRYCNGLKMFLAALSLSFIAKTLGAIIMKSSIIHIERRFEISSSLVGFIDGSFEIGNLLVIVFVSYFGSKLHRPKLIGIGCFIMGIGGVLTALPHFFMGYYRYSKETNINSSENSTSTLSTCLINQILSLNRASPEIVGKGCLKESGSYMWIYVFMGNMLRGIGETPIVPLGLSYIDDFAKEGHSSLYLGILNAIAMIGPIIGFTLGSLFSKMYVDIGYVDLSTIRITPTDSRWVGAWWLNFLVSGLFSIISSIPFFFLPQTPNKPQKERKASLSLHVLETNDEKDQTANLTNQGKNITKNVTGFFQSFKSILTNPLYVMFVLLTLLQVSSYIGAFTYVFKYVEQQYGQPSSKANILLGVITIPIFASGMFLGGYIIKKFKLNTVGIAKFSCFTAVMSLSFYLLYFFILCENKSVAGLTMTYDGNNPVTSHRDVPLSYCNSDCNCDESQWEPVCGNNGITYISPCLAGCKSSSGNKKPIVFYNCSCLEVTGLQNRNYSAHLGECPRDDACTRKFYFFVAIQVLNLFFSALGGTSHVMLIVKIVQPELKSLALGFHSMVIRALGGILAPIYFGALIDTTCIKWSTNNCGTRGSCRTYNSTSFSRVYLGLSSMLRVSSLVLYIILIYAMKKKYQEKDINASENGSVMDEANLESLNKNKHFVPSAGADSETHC

[3] = biological target: Gamma-secretase (Homo sapiens) (UniProt Q96BI3+Q9NZ42+Q8WW43+P49768+Q92542+P49810); experiment: Modulation of gamma-secretase in human H4 cells overexpressing APP incubated assessed as increase in amyloid beta (1 to 38) secretion for 24 hrs by MALDI-TOF mass spectrometric analysis; type: cell-based; settings: filed as modulator
Summary of the method: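 H4-APPsw cells treated with compound; secreted Aβ species quantified by mass spectrometry; total Aβ1-x checked by ELISA up to 10 μM.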

[4] = Plasma concentration in Harlan Sprague-Dawley rat at 10 mg/kg, po measured after 5 hrs; type: ADME, organism-based
PXR (NR1I2) = biological target: T2, PXR (NR1I2) (Homo sapiens, UniProt O75469); experiment: Transactivation of PXR (unknown origin) assessed as CYP450 induction relative to 10 uM rifampicin; type: ADME
T2 sequence (O75469 whole entry): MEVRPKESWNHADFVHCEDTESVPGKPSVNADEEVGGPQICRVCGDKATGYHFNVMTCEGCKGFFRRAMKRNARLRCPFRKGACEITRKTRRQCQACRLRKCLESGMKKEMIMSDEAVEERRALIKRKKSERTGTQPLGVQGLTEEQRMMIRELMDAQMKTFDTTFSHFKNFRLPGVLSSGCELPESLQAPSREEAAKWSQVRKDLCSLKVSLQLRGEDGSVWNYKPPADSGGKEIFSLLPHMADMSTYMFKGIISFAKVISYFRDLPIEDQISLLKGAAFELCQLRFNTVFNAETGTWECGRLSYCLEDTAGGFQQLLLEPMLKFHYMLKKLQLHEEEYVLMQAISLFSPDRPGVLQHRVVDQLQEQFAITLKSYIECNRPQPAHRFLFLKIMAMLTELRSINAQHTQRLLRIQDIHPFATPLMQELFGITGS
Summary of the method: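 PXR in vitro transactivation assay; maximal response expressed relative to 10 μM rifampicin set as 100%.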

[5] = Metabolic stability in Beagle dog assessed as half life incubated for 24 hrs by LC-MS/MS analysis; type: ADME, Canis lupus familiaris
[6] = Fraction unbound in Sprague-Dawley rat plasma measured after 24 hrs by LC-MS/MS analysis; type: ADME, cell-free
[7] = Fraction unbound in cynomolgus monkey plasma measured after 24 hrs by LC-MS/MS analysis; type: ADME, cell-free, Macaca fascicularis
[8] = Fraction unbound in Beagle dog plasma measured after 24 hrs by LC-MS/MS analysis; type: ADME, cell-free, Canis lupus familiaris
Cytochrome P450 1A2 = biological target: T3, Cytochrome P450 1A2 (Homo sapiens, UniProt P05177); experiment: Inhibition of CYP1A2 in human liver microsomes; type: ADME
T3 sequence (P05177 whole entry): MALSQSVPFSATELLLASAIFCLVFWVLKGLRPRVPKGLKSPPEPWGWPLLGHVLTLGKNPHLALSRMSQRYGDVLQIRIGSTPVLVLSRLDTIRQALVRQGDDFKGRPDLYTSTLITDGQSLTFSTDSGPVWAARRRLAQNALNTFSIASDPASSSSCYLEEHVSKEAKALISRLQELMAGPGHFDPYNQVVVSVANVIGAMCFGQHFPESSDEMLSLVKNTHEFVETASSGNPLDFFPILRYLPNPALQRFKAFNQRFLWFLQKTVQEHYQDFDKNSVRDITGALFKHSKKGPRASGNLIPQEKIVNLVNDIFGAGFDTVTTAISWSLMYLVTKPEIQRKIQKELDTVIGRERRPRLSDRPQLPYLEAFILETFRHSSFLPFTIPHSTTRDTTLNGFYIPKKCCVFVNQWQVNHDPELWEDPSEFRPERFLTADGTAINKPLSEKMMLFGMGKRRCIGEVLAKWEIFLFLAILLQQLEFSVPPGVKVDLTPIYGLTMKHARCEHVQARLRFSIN

[9] = Dissociation constant, pKa of compound by spectrophotometric analysis; type: physicochemical
[10] = Aqueous solubility of the compound at pH 1; type: physicochemical; settings: buffer
[11] = Half life in Sprague-Dawley rat at 2 mg/kg, iv measured up to 24 hrs by LC-MS/MS analysis; type: ADME, organism-based; settings: in vivo
Summary of the method: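 Sprague-Dawley rats, 2 mg/kg by 5 min iv infusion in 9:1 PEG:EtOH, n=5.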

[12] = Oral bioavailability in cynomolgus monkey at 1 mg/kg dosed as nano suspension measured up to 24 hrs by LC-MS/MS analysis; type: ADME, organism-based, Macaca fascicularis; settings: in vivo
Summary of the method: (§1)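 Oral dosing as a nanosuspension in Sprague–Dawley rat, male Beagle dog and male cynomolgus monkey; dogs pretreated with pentagastrin.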

[13] = Half life in Beagle dog at 1 mg/kg, iv measured up to 24 hrs by LC-MS/MS analysis; type: ADME, organism-based, Canis lupus familiaris; settings: in vivo
Summary of the method: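 Male Beagle dogs and male cynomolgus monkeys, 1 mg/kg by 5 min iv infusion in 9:1 PEG:EtOH, n=3.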

[14] = Oral bioavailability in Beagle dog at 1 mg/kg dosed as nano suspension measured up to 24 hrs by LC-MS/MS analysis; type: ADME, organism-based, Canis lupus familiaris; settings: in vivo; summary of the method: as §1
[15] = Cardiotoxicity in unconscious telemeterized rabbit assessed as increase in QTcv time at 3 mg/kg; type: toxicity, organism-based, Oryctolagus cuniculus; settings: in vivo
[16] = Hemodynamic activity in conscious telemeterized rat assessed as change in heart rate at >= 10 mg/kg; type: ADME, organism-based; settings: in vivo
[17] = Toxicity in Beagle dog assessed as NOAEL administered for 1 month; design: species or system Canis lupus familiaris; settings: in vivo, 730 h, time 1 months
[18] = Plasma exposure (AUC) in rat at 10 mg/kg measured after 24 hrs

**Q.** With `CNc1nc(Nc2ccc(-n3cnc(C)n3)c(OC)c2)nc2c1CC[C@H]2c1ccc(F)cc1` as the molecule, how does the AUC(0-t) at 24 h [1] read?
**A.** 4 µM·h

**Q.** What about the IC50 [2] of the same molecule?
**A.** 0.066 µM

**Q.** And the inhibition [3]?
**A.** Active

**Q.** What about the concentration at 5 h [4] of the same molecule?
**A.** 1400 nM

**Q.** What about the Emax (PXR (NR1I2)) of the same molecule?
**A.** 36%

**Q.** And the t1/2 [5]?
**A.** 0.45 h

**Q.** And the Fu [6]?
**A.** 0.7%

**Q.** What about the Fu [7] of the same molecule?
**A.** 1.3%

**Q.** And the Fu [8]?
**A.** 0.8%

**Q.** And the IC50 (Cytochrome P450 1A2)?
**A.** > 40 µM

**Q.** And the pKa [9]?
**A.** 5.9

**Q.** What about the solubility [10] of the same molecule?
**A.** 19 µg/mL (≈ 42.6 µM)

**Q.** And the t1/2 [11]?
**A.** 2.7 h

**Q.** What about the F [12] of the same molecule?
**A.** 45%

**Q.** And the t1/2 [13]?
**A.** 8.7 h

**Q.** What about the F [14] of the same molecule?
**A.** 85%

**Q.** What about the Time [15] of the same molecule?
**A.** 4 ms

**Q.** What about the Activity [16] of the same molecule?
**A.** Non-Toxic

**Q.** What about the NOAEL [17] of the same molecule?
**A.** 150 mg/kg

**Q.** What about the AUC at 24 h [18] of the same molecule?
**A.** 32 µM·h
